ChEMBL document CHEMBL3808293, “Antiproliferative activity and apoptosis inducing effects of nitric oxide donating derivatives of evodiamine” (Bioorg Med Chem, 2016)
Active and inactive are the calls of the source. No cut-off for these calls is given here.

Legend:
[1] = system: A549; assay: Antiproliferative activity against human A549 cells after 72 hrs by MTT assay; format: functional, cell-based; conditions: A549, 72 h
Method in brief: (§1)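 Cells pre-incubated 24 h at 37 °C, 5% CO2, then exposed to compounds for 72 h. MTT (5 mg/mL solution) added for a further 4 h, formazan dissolved in DMSO, OD read at 570 nm. Negative reference 0.1% DMSO; evodiamine and 5-Fu as positive references. IC50 is the concentration inhibiting 50% of growth; mean ± SD of three independent experiments.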

[2] = system: BGC-823; assay: Induction of NO release in human BGC823 cells at 100 uM incubated for 1 hr by Griess assay; format: functional
Method in brief: (§2)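 Cells exposed to 100 μM compound; the methods give 150 min, the results text 1 h. Cell lysates mixed with Griess reagent 10 min at 37 °C, absorbance read at 540 nm. Nitrite quantified against a sodium nitrite standard curve; 0.4% DMSO-treated cells gave background. Mean ± SD of three independent experiments.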

[3] = system: Bel-7402; assay: Induction of NO release in human Bel7402 cells at 100 uM incubated for 1 hr by Griess assay; format: functional; method in brief: as §2
[4] = system: L02; assay: Induction of NO release in human L02 cells at 100 uM incubated for 1 hr by Griess assay; format: functional; method in brief: as §2
[5] = Antiproliferative activity against human Bel7402 cells after 72 hrs by MTT assay; format: functional, cell-based; conditions: Bel-7402, 72 h; method in brief: as §1
[6] = Antiproliferative activity against human L02 cells after 72 hrs by MTT assay; format: cell-based; conditions: L02, 72 h; method in brief: as §1
[7] = Antiproliferative activity against human BGC823 cells after 72 hrs by MTT assay; format: functional, cell-based; conditions: BGC-823, 72 h; method in brief: as §1
[8] = system: Bel-7402; assay: Induction of apoptosis in human Bel7402 cells assessed as early apoptotic cells at 1 uM after 72 hrs by Annexin V-FITC/propidium iodide staining based flow cytometry (reference value: 6.66%); format: functional
[9] = Cell cycle arrest in human Bel7402 cells assessed as accumulation at G1 phase at 1 uM after 24 hrs by propidium iodide staining based flow cytometry (reference value: 43.13%); format: functional; conditions: Bel-7402
[10] = system: Bel-7402; assay: Induction of apoptosis in human Bel7402 cells assessed as early apoptotic cells at 3 uM after 72 hrs by Annexin V-FITC/propidium iodide staining based flow cytometry (reference value: 6.66%); format: functional
[11] = system: Bel-7402; assay: Induction of apoptosis in human Bel7402 cells assessed as late apoptotic cells at 3 uM after 72 hrs by Annexin V-FITC/propidium iodide staining based flow cytometry (reference value: 2.55%); format: functional
[12] = system: Bel-7402; assay: Induction of mitochondrial membrane depolarization in human Bel7402 cells at 2 uM after 72 hrs by JC-1 staining based flow cytometry (reference value: 4.26%); format: functional
[13] = system: Bel-7402; assay: Induction of apoptosis in human Bel7402 cells assessed as necrotic cells at 2 uM after 72 hrs by Annexin V-FITC/propidium iodide staining based flow cytometry (reference value: 2.48%); format: functional
[14] = Cell cycle arrest in human Bel7402 cells assessed as accumulation at G1 phase at 2 uM after 24 hrs by propidium iodide staining based flow cytometry (reference value: 43.13%); format: functional; conditions: Bel-7402
[15] = Induction of apoptosis in human Bel7402 cells assessed as upregulation of FAS protein expression at 1 to 3 uM after 72 hrs by Western blot analysis; format: functional, cell-based; conditions: Bel-7402
Method in brief: (§3)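 Bel-7402 cells exposed to different doses for 72 h, lysed, and protein content determined. Lysates separated on 10% SDS-PAGE and transferred to nitrocellulose. Membranes probed with monoclonal primary antibodies, then HRP-conjugated secondary antibodies, with ECL detection.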

[16] = system: Bel-7402; assay: Induction of mitochondrial membrane depolarization in human Bel7402 cells at 3 uM after 72 hrs by JC-1 staining based flow cytometry (reference value: 4.26%); format: functional
[17] = system: Bel-7402; assay: Induction of apoptosis in human Bel7402 cells assessed as necrotic cells at 3 uM after 72 hrs by Annexin V-FITC/propidium iodide staining based flow cytometry (reference value: 2.48%); format: functional
[18] = system: Bel-7402; assay: Induction of apoptosis in human Bel7402 cells assessed as increase in caspase-9 expression at 1 to 3 uM after 72 hrs by Western blot analysis; format: functional, cell-based; method in brief: as §3
[19] = system: Bel-7402; assay: Induction of apoptosis in human Bel7402 cells assessed as live cells at 2 uM after 72 hrs by Annexin V-FITC/propidium iodide staining based flow cytometry (reference value: 88.31%); format: functional
[20] = system: Bel-7402; assay: Induction of apoptosis in human Bel7402 cells assessed as live cells at 3 uM after 72 hrs by Annexin V-FITC/propidium iodide staining based flow cytometry (reference value: 88.31%); format: functional
[21] = Cell cycle arrest in human Bel7402 cells assessed as accumulation at G2 phase at 3 uM after 24 hrs by propidium iodide staining based flow cytometry (reference value: 23.17%); format: functional; conditions: Bel-7402
[22] = Cell cycle arrest in human Bel7402 cells assessed as accumulation at G2 phase at 2 uM after 24 hrs by propidium iodide staining based flow cytometry (reference value: 23.17%); format: functional; conditions: Bel-7402
[23] = system: Bel-7402; assay: Induction of apoptosis in human Bel7402 cells assessed as down regulation of Bcl-2 expression at 1 to 3 uM after 72 hrs by Western blot analysis; format: functional, cell-based; method in brief: as §3
[24] = Cell cycle arrest in human Bel7402 cells assessed as accumulation at G1 phase at 3 uM after 24 hrs by propidium iodide staining based flow cytometry (reference value: 43.13%); format: functional; conditions: Bel-7402
[25] = system: Bel-7402; assay: Induction of apoptosis in human Bel7402 cells assessed as early apoptotic cells at 2 uM after 72 hrs by Annexin V-FITC/propidium iodide staining based flow cytometry (reference value: 6.66%); format: functional
[26] = Cell cycle arrest in human Bel7402 cells assessed as accumulation at S phase at 3 uM after 24 hrs by propidium iodide staining based flow cytometry (reference value: 33.7%); format: functional; conditions: Bel-7402
[27] = system: Bel-7402; assay: Induction of apoptosis in human Bel7402 cells assessed as late apoptotic cells at 2 uM after 72 hrs by Annexin V-FITC/propidium iodide staining based flow cytometry (reference value: 2.55%); format: functional
[28] = system: Bel-7402; assay: Induction of mitochondrial membrane depolarization in human Bel7402 cells at 1 uM after 72 hrs by JC-1 staining based flow cytometry (reference value: 4.26%); format: functional
[29] = Induction of apoptosis in human Bel7402 cells assessed as upregulation of Bax expression at 1 to 3 uM after 72 hrs by Western blot analysis; format: functional, cell-based; conditions: Bel-7402; method in brief: as §3
[30] = system: Bel-7402; assay: Induction of apoptosis in human Bel7402 cells assessed as increase in caspase-8 expression at 1 to 3 uM after 72 hrs by Western blot analysis; format: functional, cell-based; method in brief: as §3
[31] = system: Bel-7402; assay: Induction of apoptosis in human Bel7402 cells assessed as increase in caspase-3 expression at 1 to 3 uM after 72 hrs by Western blot analysis; format: functional, cell-based; method in brief: as §3
[32] = system: Bel-7402; assay: Induction of apoptosis in human Bel7402 cells assessed as necrotic cells at 1 uM after 72 hrs by Annexin V-FITC/propidium iodide staining based flow cytometry (reference value: 2.48%); format: functional
[33] = Cell cycle arrest in human Bel7402 cells assessed as accumulation at S phase at 2 uM after 24 hrs by propidium iodide staining based flow cytometry (reference value: 33.7%); format: functional; conditions: Bel-7402
[34] = system: Bel-7402; assay: Induction of apoptosis in human Bel7402 cells assessed as increase in cytochrome-C level at 1 to 3 uM after 72 hrs by Western blot analysis; format: functional, cell-based; method in brief: as §3
[35] = system: Bel-7402; assay: Induction of apoptosis in human Bel7402 cells assessed as live cells at 1 uM after 72 hrs by Annexin V-FITC/propidium iodide staining based flow cytometry (reference value: 88.31%); format: functional
[36] = Cell cycle arrest in human Bel7402 cells assessed as accumulation at G2 phase at 1 uM after 24 hrs by propidium iodide staining based flow cytometry (reference value: 23.17%); format: functional; conditions: Bel-7402
[37] = system: Bel-7402; assay: Induction of apoptosis in human Bel7402 cells assessed as late apoptotic cells at 1 uM after 72 hrs by Annexin V-FITC/propidium iodide staining based flow cytometry (reference value: 2.55%); format: functional
[38] = system: Bel-7402; assay: Induction of mitochondrial membrane depolarization in human Bel7402 cells after 72 hrs by JC-1 staining based flow cytometry; format: functional, cell-based
[39] = Cell cycle arrest in human Bel7402 cells assessed as accumulation at S phase at 1 uM after 24 hrs by propidium iodide staining based flow cytometry (reference value: 33.7%); format: functional; conditions: Bel-7402
[40] = system: Bel-7402; assay: Induction of apoptosis in human Bel7402 cells after 72 hrs by Annexin V-FITC/propidium iodide staining based flow cytometry; format: functional, cell-based

## CN1c2ccccc2C(=O)N2CCc3c(n(CCCCCCO[N+](=O)[O-])c4ccccc34)C21 (centres undefined)
[1]
  IC50: > 100 µM
[2]
  Activity: 100 µM
[3]
  Activity: 104 µM
[4]
  Activity: 16.4 µM
[5]
  IC50: 28.8 µM
[6]
  IC50: > 100 µM
[7]
  IC50: > 100 µM

## CN1c2ccccc2C(=O)N2CCc3c(n(CCCO[N+](=O)[O-])c4ccccc34)C21 (centres undefined)
[1]
  IC50: > 100 µM
[2]
  Activity: 83.8 µM
[3]
  Activity: 78.5 µM
[4]
  Activity: 19.4 µM
[5]
  IC50: 12.8 µM
[6]
  IC50: > 100 µM
[7]
  IC50: > 100 µM

## CN1c2ccccc2C(=O)N2CCc3c(n(CCOC(=O)CCC(=O)OCCOc4no[n+]([O-])c4S(=O)(=O)c4ccccc4)c4ccccc34)C21 (centres undefined)
[1]
  IC50: 3.04 µM
[2]
  Activity: 93.5 µM
[3]
  Activity: 88.7 µM
[4]
  Activity: 6.59 µM
[5]
  IC50: 1.54 µM
[6]
  IC50: 17.1 µM
[7]
  IC50: 0.02 µM

## CN1c2ccccc2C(=O)N2CCc3c([nH]c4ccccc34)C21 (centres undefined)
[1]
  IC50: 0.98 µM
[5]
  IC50: 1.23 µM
[6]
  IC50: 0.34 µM
[7]
  IC50: 1.16 µM

## CN1c2ccccc2C(=O)N2CCc3c(n(CCCCCCOc4no[n+]([O-])c4S(=O)(=O)c4ccccc4)c4ccccc34)C21 (centres undefined)
[8]
  Activity: 15.92%
[9]
  Activity: 44.9%
[1]
  IC50: 2.31 µM
[10]
  Activity: 24.37%
[11]
  Activity: 28.2%
[12]
  Activity: 26.57%
[13]
  Activity: 4.74%
[14]
  Activity: 42.6%
[15]
  Activity: Active
[16]
  Activity: 44.37%
[17]
  Activity: 6.69%
[18]
  Activity: Active
[19]
  Activity: 58.88%
[2]
  Activity: 87.3 µM
[20]
  Activity: 40.74%
[21]
  Activity: 5.9%
[22]
  Activity: 10%
[23]
  Activity: Active
[24]
  Activity: 42.6%
[25]
  Activity: 20.98%
[26]
  Activity: 51.5%
[27]
  Activity: 15.4%
[28]
  Activity: 13.5%
[29]
  Activity: Active
[30]
  Activity: Active
[3]
  Activity: 82.2 µM
[31]
  Activity: Active
[32]
  Activity: 2.73%
[33]
  Activity: 47.3%
[4]
  Activity: 26 µM
[5]
  IC50: 2.1 µM
[34]
  Activity: Active
[6]
  IC50: > 100 µM
[35]
  Activity: 77.63%
[36]
  Activity: 15.7%
[37]
  Activity: 3.71%
[38]
  Activity: Dose-dependent effect
[7]
  IC50: 0.07 µM
[39]
  Activity: 39.3%
[40]
  Activity: Dose-dependent effect

## O=C(O)CCC(=O)OCCOc1no[n+]([O-])c1S(=O)(=O)c1ccccc1
[1]
  IC50: 27.9 µM
[5]
  IC50: 21.4 µM
[6]
  IC50: 38.7 µM
[7]
  IC50: 18 µM

## COC(=O)CCC(=O)OCCOc1no[n+]([O-])c1S(=O)(=O)c1ccccc1
[1]
  IC50: 24.7 µM
[5]
  IC50: 27.9 µM
[6]
  IC50: 43.3 µM
[7]
  IC50: 21.4 µM

## CN1c2ccccc2C(=O)N2CCc3c(n(CCOc4no[n+]([O-])c4S(=O)(=O)c4ccccc4)c4ccccc34)C21 (centres undefined)
[1]
  IC50: 0.23 µM
[2]
  Activity: 78.8 µM
[3]
  Activity: 77.5 µM
[4]
  Activity: 18.5 µM
[5]
  IC50: 0.55 µM
[6]
  IC50: 0.02 µM
[7]
  IC50: 0.02 µM

## CN1c2ccccc2C(=O)N2CCc3c(n(CCCOc4no[n+]([O-])c4S(=O)(=O)c4ccccc4)c4ccccc34)C21 (centres undefined)
[1]
  IC50: 5.85 µM
[2]
  Activity: 83.6 µM
[3]
  Activity: 83.1 µM
[4]
  Activity: 16.4 µM
[5]
  IC50: 6.21 µM
[6]
  IC50: 2.35 µM
[7]
  IC50: 0.08 µM

## CN1c2ccccc2C(=O)N2CCc3c(n(CCCOC(=O)CCC(=O)OCCOc4no[n+]([O-])c4S(=O)(=O)c4ccccc4)c4ccccc34)C21 (centres undefined)
[1]
  IC50: 5.32 µM
[2]
  Activity: 97.6 µM
[3]
  Activity: 97 µM
[4]
  Activity: 18 µM
[5]
  IC50: 4.65 µM
[6]
  IC50: 6.38 µM
[7]
  IC50: 0.06 µM
